Reference: article PMC3155308 (The EMBO Journal, 2011)
Where no end group is shown, it is not given here.

Key:
[1] = system: myosin-X MyTH4–FERM cassette / microtubules; experiment: Competition microtubule co-sedimentation of MyTH4–FERM cassette; assay type: binding, human; conditions: Myo-X 4 μM; integrin β5 peptide 0, 4, 20 and 40 μM; three independent measurements
[2] = system: myosin-X MyTH4–FERM cassette; experiment: Pull-down with GST-fused integrin β5 cytoplasmic tail; assay type: binding, human; conditions: GST-fused integrin β5 (743–799), Myo-X 10 μM
In short: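 MyTH4–FERM cassette (10 μM) was pulled down on glutathione-Sepharose at 4°C by GST-fused human integrin β5 cytoplasmic tail (743–799), with DCC P3 peptide at 0, 10, 50 or 100 μM. Eluates were run on SDS–PAGE. Bound cassette was expressed relative to the no-DCC sample, from three independent measurements.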

integrin β5 cytoplasmic peptide: integrin β5 cytoplasmic tail (residues 743–799) ({GST}-KLLVTIHDRREFAKFQSERSRARYEMASNPLYRKPISTHTVDFTFNKFNKSYNGTVD; not fully specified)
interference with microtubule binding by integrin β5 [1]: interfere with microtubule binding
binding of integrin β5 cytoplasmic peptide [2]: showed binding
